Data: ChEMBL document CHEMBL4680084, “New β-Lactam Derivatives Modulate Cell Adhesion and Signaling Mediated by RGD-Binding and Leukocyte Integrins” (J Med Chem, 2016)
The source made the active and inactive calls. The rule behind the calls is not given here.

Assays:
Integrin alpha-5/beta-1 [1] = biological target: T1, Integrin alpha-5/beta-1 (Homo sapiens, UniProt P05556+P08648); assay: Inhibition of fibronectin binding to alpha5beta1 isolated from human K562 cells incubated for 1 hr by […] competitive solid-phase binding assay; assay type: tissue-based
How it was run: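 Plates coated overnight at 4 °C in carbonate buffer pH 9.6 with fibronectin 0.5 µg/mL (αvβ3, αvβ6, α5β1), fibrinogen 10 µg/mL (αIIbβ3, αvβ5) or ICAM-1 (αLβ2). Blocked 1 h in buffer containing Ca/Mg/Mn 1 mM each and 1% BSA. Purified integrin (3–10 µg/mL) incubated with compound (10⁻⁴–10⁻¹⁰ M) 1 h at room temperature. Bound integrin detected with primary antibody then AlexaFluor488 secondary, Ex485/Em535. Duplicate, at least three repeats.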

SK-MEL-24 = assay: Toxicity in human SK-MEL-24 cells assessed as induction of cell necrosis and/or apoptosis incubated for 3 hrs by annexin V-PE and 7-AAD staining based by flow cytometry; conditions: sk-mel-24, 3 h
How it was run: (§1)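 After 3 h incubation, cells resuspended in complete medium and stained with annexin V-PE/7-AAD reagent for 20 min at room temperature in the dark. Flow cytometry sorted cells into viable, early apoptotic and late apoptotic/necrotic populations.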

MCF7 = assay: Toxicity in human MCF7 cells assessed as induction of cell necrosis and/or apoptosis incubated for 3 hrs by annexin V-PE and 7-AAD staining based by flow cytometry; conditions: mcf7, 3 h; how it was run: as §1
HT-29 = assay: Toxicity in human HT-29 cells assessed as induction of cell necrosis and/or apoptosis incubated for 3 hrs by annexin V-PE and 7-AAD staining based by flow cytometry; conditions: ht-29, 3 h; how it was run: as §1
K562 = assay: Toxicity in human K562 cells assessed as induction of cell necrosis and/or apoptosis incubated for 3 hrs by annexin V-PE and 7-AAD staining based by flow cytometry; conditions: k562, 3 h; how it was run: as §1
HEL = assay: Toxicity in human HEL cells assessed as induction of cell necrosis and/or apoptosis incubated for 3 hrs by annexin V-PE and 7-AAD staining based by flow cytometry; how it was run: as §1
Integrin alpha-V/beta-3 [2] = biological target: T2, Integrin alpha-V/beta-3 (Homo sapiens, UniProt P05106+P06756); assay: Agonist activity at alphaVbeta3 in human SK-MEL-24 cells assessed as increase in cell adhesion to fibronectin pre-incubated for 30 mins before fibronectin and further incubated for 1 hr by nitrophenyl-N-acetyl-beta-D-glucosaminide substrate based chromogenic assay
How it was run: (§2)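 Compound or methanol vehicle pre-incubated with cells for 30 min at room temperature. Cells then plated on wells coated overnight at 4 °C with fibronectin 10 µg/mL (SK-MEL-24, K562, HT-29) or fibrinogen 10 µg/mL (MCF7, HEL). Seeding was 50,000 cells/well, or 100000 for HEL. Adhesion ran 1 h at room temperature. Wells washed with 1% BSA/PBS. Adherent cells read by hexosaminidase substrate, absorbance 405 nm. Quadruplicate, at least three repeats.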

Integrin alpha-V/beta-5 [3] = biological target: T3, Integrin alpha-V/beta-5 (Homo sapiens, UniProt P06756+P18084); assay: Agonist activity at alphaVbeta5 in human MCF7 cells assessed as increase in cell adhesion to fibrinogen pre-incubated for 30 mins before fibrinogen and further incubated for 1 hr by nitrophenyl-N-acetyl-beta-D-glucosaminide substrate based chromogenic assay; how it was run: as §2
Integrin alpha-V/beta-6 [4] = biological target: T4, Integrin alpha-V/beta-6 (Homo sapiens, UniProt P06756+P18564); assay: Antagonist activity at alphaVbeta6 in human HT-29 cells assessed as reduction in cell adhesion to fibronectin pre-incubated for 30 mins before fibronectin and further incubated for 1 hr by nitrophenyl-N-acetyl-beta-D-glucosaminide substrate based chromogenic assay
How it was run: as §2, with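 “BSA/PBS.” for “BSA/PBS. Adherent cells read by hexosaminidase substrate, absorbance 405 nm.”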

Integrin alpha-5/beta-1 [5] = biological target: T1, Integrin alpha-5/beta-1; assay: Agonist activity at alpha5beta1 in human K562 cells assessed as increase in cell adhesion to fibronectin pre-incubated for 30 mins before fibronectin and further incubated for 1 hr by nitrophenyl-N-acetyl-beta-D-glucosaminide substrate based chromogenic assay; how it was run: as §2
[6] = biological target: T5, Integrin alpha-IIb/beta-3 (Homo sapiens, UniProt P05106+P08514); assay: Agonist activity at alpha2bbeta3 in human HEL cells assessed as increase in cell adhesion to fibrinogen pre-incubated for 30 mins before fibrinogen and further incubated for 1 hr by nitrophenyl-N-acetyl-beta-D-glucosaminide substrate based chromogenic assay
How it was run: as §2, with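 “BSA/PBS.” for “BSA/PBS. Adherent cells read by hexosaminidase substrate, absorbance 405 nm.”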

[7] = biological target: T5, Integrin alpha-IIb/beta-3; assay: Antagonist activity at alpha2bbeta3 in human HEL cells assessed as reduction in cell adhesion to fibrinogen pre-incubated for 30 mins before fibrinogen and further incubated for 1 hr by nitrophenyl-N-acetyl-beta-D-glucosaminide substrate based chromogenic assay
How it was run: as §2, with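 “BSA/PBS.” for “BSA/PBS. Adherent cells read by hexosaminidase substrate, absorbance 405 nm.”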

Integrin alpha-4/beta-1 [8] = biological target: T6, Integrin alpha-4/beta-1 (Homo sapiens, UniProt P05556+P13612); assay: Antagonist activity at alpha4beta1 in human Jurkat E6.1 cells assessed as reduction in cell adhesion to VCAM1 pre-incubated for 30 mins before VCAM1 and further incubated for 30 mins by […]; assay type: cell-based
[9] = biological target: T7, Integrin alpha-L/beta-2 (LFA-1) (Homo sapiens, UniProt P05107+P20701); assay: Agonist activity at alphaLbeta2 in human Jurkat E6.1 cells assessed as increase in cell adhesion to ICAM1 pre-incubated for 30 mins before ICAM1 and further incubated for 30 mins by […]; assay type: cell-based
How it was run: (§3)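 Jurkat E6.1 cells labelled with CellTracker green CMFDA (12.5 µM, 30 min, 37 °C), washed, then pre-incubated 30 min at 37 °C with compound or methanol. Plated at 500,000/well on VCAM-1 (α4β1) or ICAM-1 (αLβ2) coated wells (5 µg/mL) for 30 min at 37 °C. Cells lysed in 0.5% Triton X-100; fluorescence read Ex485/Em535. Quadruplicate, at least three repeats.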

[10] = biological target: T7, Integrin alpha-L/beta-2 (LFA-1); assay: Antagonist activity at alphaLbeta2 in human Jurkat E6.1 cells assessed as reduction in cell adhesion to ICAM1 pre-incubated for 30 mins before ICAM1 and further incubated for 30 mins by […]; assay type: cell-based; how it was run: as §3
Integrin alpha-V/beta-3 [11] = biological target: T2, Integrin alpha-V/beta-3; assay: Inhibition of fibronectin binding to human recombinant alphaVbeta3 expressed in HEK293 cells incubated for 1 hr by […] competitive solid-phase binding assay; assay type: cell-based
Integrin alpha-V/beta-5 [12] = biological target: T3, Integrin alpha-V/beta-5; assay: Inhibition of fibrinogen binding to alphaVbeta5 isolated form human mCf7 cells incubated for 1 hr by […] competitive solid-phase binding assay
Integrin alpha-V/beta-6 [13] = biological target: T4, Integrin alpha-V/beta-6; assay: Inhibition of fibronectin binding to alphaVbeta6 isolated form human HT-29 cells incubated for 1 hr by […] competitive solid-phase binding assay; assay type: tissue-based
Integrin alpha-4/beta-1 [14] = biological target: T6, Integrin alpha-4/beta-1; assay: Inhibition of fibronectin binding to […] isolated from human Jurkat E6.1 cells incubated for 1 hr by scintillation-proximity assay based competitive solid-phase binding assay; assay type: tissue-based
Integrin alpha-5/beta-1 [15] = biological target: T1, Integrin alpha-5/beta-1; assay: Agonist activity at alpha5beta1 in human K562 cells assessed as increase in cell adhesion to fibronectin pre-incubated for 30 mins and further incubated for 1 hr by nitrophenyl-N-acetyl-beta-D-glucosaminide substrate based chromogenic assay; conditions: filed as agonist, time 90.0 min; how it was run: as §2
Integrin alpha-5/beta-1 [16] = biological target: T1, Integrin alpha-5/beta-1; assay: (§4) Agonist activity at alpha5beta1 in human K562 cells assessed as increase in cell adhesion to fibronectin at 10 ug/ml pre-incubated for 30 mins and further incubated for 1 hr in presence of integrin antagonist c(-RGDfV) by nitrophenyl-N-acetyl-beta-D-glucosaminide substrate based chromogenic assay; conditions: dose 10.0 µg/ml, time 90.0 min
How it was run: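 Agonist-coated wells (10 µg/mL in methanol). Cells pre-treated 10 min before plating with neutralizing anti-α5, anti-αv or anti-α4 antibody (10 µg/mL), or pre-incubated with c(-RGDfV) (1 µM). K562 plated at 50,000/well and Jurkat E6.1 at 500,000/well. Adhesion quantified as in the standard assay.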

Integrin alpha-5/beta-1 [17] = biological target: T1, Integrin alpha-5/beta-1; assay: as §4, with “pre-incubated for 30 mins” left out, “of neutralizing antibody against the alpha5” for “of”, “subunit” for “antagonist c(-RGDfV)”; conditions: dose 10.0 µg/ml, time 90.0 min
[18] = biological target: T5, Integrin alpha-IIb/beta-3; assay: Agonist activity at alpha2bbeta3 in human K562 cells assessed as increase in cell adhesion to fibrinogen pre-incubated for 30 mins and further incubated for 1 hr in presence of alpha2bbeta3 antagonist Tirofiban by nitrophenyl-N-acetyl-beta-D-glucosaminide substrate based chromogenic assay; conditions: filed as agonist, time 90.0 min
Integrin alpha-5/beta-1 [19] = biological target: T1, Integrin alpha-5/beta-1; assay: Agonist activity at alpha5beta1 in human K562 cells assessed as assessed as increase in ERK1/2 phosphorylation at 1 to 100 nM by Western blot analysis; assay type: cell-based; conditions: filed as agonist, dose 1-100 nM
Integrin alpha-4/beta-1 [20] = biological target: T6, Integrin alpha-4/beta-1; assay: Antagonist activity at alpha4beta1 in human Jurkat E6.1 cells assessed as reduction in VCAM-1 induced ERK1/2 phosphorylation at 1 to 100 nM by Western blot analysis; assay type: cell-based; conditions: filed as antagonist, dose 1-100 nM

For `Cc1ccccc1NC(=O)N1C(=O)CC1CC(=O)NCCC(=O)O` (stereo not given), the IC50 (Integrin alpha-5/beta-1 [1]) was 36 nM, the Activity (SK-MEL-24) was “Non-Toxic” and the Activity (MCF7) was “Non-Toxic”. The Activity (HT-29) was “Non-Toxic”, the Activity (K562) was “Non-Toxic” and the Activity (HEL) was “Non-Toxic”. For the same compound, the EC50 (Integrin alpha-V/beta-3 [2]) was 187 nM, the EC50 (Integrin alpha-V/beta-5 [3]) was 670 nM and the IC50 (Integrin alpha-V/beta-6 [4]) was 44.4 nM. The EC50 (Integrin alpha-5/beta-1 [5]) was 49 nM, the EC50 [6] was over 5 µM and the IC50 [7] was over 5 µM. The IC50 (Integrin alpha-4/beta-1 [8]) was 17.4 nM, the EC50 [9] was over 5 µM and the IC50 [10] was over 5 µM. For the same compound, the IC50 (Integrin alpha-V/beta-3 [11]) was 116 nM, the IC50 (Integrin alpha-V/beta-5 [12]) was 634 nM and the IC50 (Integrin alpha-V/beta-6 [13]) was 23.4 nM. The IC50 (Integrin alpha-4/beta-1 [14]) was 12.4 nM, the Activity (Integrin alpha-5/beta-1 [15]) was “Dose-dependent effect” and the Activity (Integrin alpha-5/beta-1 [16]) was “inactive”. For the same compound, the Activity (Integrin alpha-5/beta-1 [17]) was “inactive”, the Activity [18] was “Active” and the Activity (Integrin alpha-5/beta-1 [19]) was “Dose-dependent effect”. For the same compound, the Activity (Integrin alpha-4/beta-1 [20]) was “Dose-dependent effect”.
